High-throughput results from PubChem.
PolyA inhibitor = inhibitors of polyadenylation in S. cerevisiae; S. cerevisiae SKY197-pL101 polyadenylation reporter, beta-gal luminescence; efflux-impaired pdr1/pdr3 knockout yeast; score 100 = 6 SD above DMSO; activity score, % at 12 µM; 300,000 tested, 0.02% active; AID 1875;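 active = lowest replicate activity score at least 50, where 100 means six control SD above control mean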;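 also: yeast exposed to compound for 9 h at 30 °C; higher score means more reporter readthrough which indicates perturbed polyadenylation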
A1 inh = inhibitors of the anti-apoptotic protein A1, read as caspase activation; MEF A1-2A-BIM cells, Caspase-Glo 3/7 luminescence, 3 h; percent of clofoctol response, vehicle zero; caspase activation, % (test concentration not listed); 330,000 tested, 0.066% active;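 active = over half of replicate activation scores above 10%, or exactly half above 10 with the replicate mean above 10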
procasp7 counter = activates human procaspase-7, counter-screen for procaspase-3 activators; P55210; recombinant procaspase-7, Ac-DEVD-pNA absorbance 405 nm; D23A/D198A/D206A triple mutant, cannot self-cleave; scale: DMSO 0, 5 µM enzyme 100; activation, % at 8.5 µM; 330,000 tested, 0.093% active; AID 463210;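 active = percent activation above the screen-wide mean plus 3 SD, cut at about 25% in these data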
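Assay system: Uncleavable procaspase-7 mutant enzyme / Input: 2 µM procaspase-7 mutant as dispensed / Dosing: single nominal 8.5 µM compound dose, 0.8% DMSO final / Timing: 1 h enzyme–compound preincubation and 2 h substrate reaction, both 25 °C / Detection: p-Nitroaniline absorbance at 405 nm, read at 0 and 120 min / Replication: singlicate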
proCasp3 act = procaspase-3 (human) activation. AID 463141. recombinant procaspase-3 D3A, Ac-DEVD-pNA absorbance 405 nm. activation, % at 8.5 µM. 330,000 tested, 0.11% active;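 active = activation above the mean of all tested compounds plus 3 SD, cut at about 21% in these data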;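 also: 0% = DMSO alone and 100% = DMSO wells spiked with extra 5 µM PC-3 D3A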
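assay system = Procaspase-3 D3A mutant | signal = absorbance at 405 nm, 0 and 120 min | times = 1 h preincubation plus 2 h reaction at 25 °C | repeats = single replicate | read-out = % activation between DMSO and enzyme-spiked controls | medium = Zinc-free HEPES saline buffer with Triton X-100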
Rce1 inh = blocks yeast Ras-converting enzyme | 290,000 tested, 0.27% active | yeast membranes, quenched prenylated peptide cleavage fluorescence | Q03530 | AID 2563 | calls only;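 active = fall in fluorescence gain of 50% or more versus controls, with final raw signal at or below 3038400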;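 also: plate controls were neutral control wells for no effect and wells lacking membranes for full effect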
Target sequence (Q03530 whole entry, looked up): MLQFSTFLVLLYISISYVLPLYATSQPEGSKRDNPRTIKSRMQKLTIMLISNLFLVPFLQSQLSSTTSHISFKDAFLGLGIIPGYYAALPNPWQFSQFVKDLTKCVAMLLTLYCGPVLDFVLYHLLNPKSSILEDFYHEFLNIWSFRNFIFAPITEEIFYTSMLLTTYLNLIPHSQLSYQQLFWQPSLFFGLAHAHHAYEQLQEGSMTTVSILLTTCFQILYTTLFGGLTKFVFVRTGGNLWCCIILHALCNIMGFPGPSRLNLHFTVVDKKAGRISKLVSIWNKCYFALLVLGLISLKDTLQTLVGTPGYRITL
The depositor's hits bear a star; i = inactive; ? = inconclusive; / = not tested or not shown; + = active, no number; ! = a repeat was not active. Compounds with a hit are over-represented: about 0.48% of the library has one in this group of screens.

SMILES	PolyA inhibitor	A1 inh	procasp7 counter	proCasp3 act	Rce1 inh
Cc1c(CC(=O)NCCCC(=O)O)c(=O)oc2cc3c(cc12)CCC(C)(C)O3	3.5	0.8	6.5	3.8	?
CC(C)CC(=O)NC(=S)Nc1ccc(S(=O)(=O)Nc2nccs2)cc1	3.4	0.8	11.8	-5.3	+
Cc1ccc(O)c(CNc2cnc3ccccc3c2)c1	6.2	0.6	0.7	-7.5	+
C(=N\Nc1nc2ccccc2[nH]1)/c1ccccc1	2.5	-2.0	3.3	6.1	i
O=C(NNc1c(Cl)cncc1Cl)c1sccc1Cl	-7.1	-0.2	-0.1	-3.7	i
Cc1c(Cc2ccccc2)sc(/N=C/c2ccc3ccccc3c2)c1C(N)=O	/	1.1	-10.8	-5.0	/
CCC(=O)N1CCN(c2ccc(NC(=O)c3cc4ccccc4o3)cc2Cl)CC1	-15.2	-1.5	8.6	8.5	+
COc1ccccc1-c1coc2c(CN3CCOCC3)c(O)ccc2c1=O	-9.8	-0.2	2.8	8.5	+
CS(=O)(=O)Nc1ccc(C2=NN(C(=O)c3cccc(F)c3)C(c3cccs3)C2)cc1 (centres undefined)	-3.3	5.4*	3.5	-2.3	i
CC1=C(C(=O)N2CCOCC2)C(c2ccccc2F)C2=C(CC(C)(C)CC2=O)N1 (centres undefined)	-2.8	0.5	-5.7	-2.1	+
COc1cc2c(cc1OC)C(C)=NC1(CCCCC1)C2	-9.2	0.1	-0.8	-7.7	+
Cc1cc(NC(=O)COC(=O)c2nccnc2N)n(-c2ccccc2)n1	16.7	0.4	4.0	-7.2	+
Cc1csc(NC(=O)c2ccccc2O)n1	6.7	-2.8	-4.7	1.1	+
CCCCN(C)CCNC(=O)c1cc2c(-c3cccc(OC)c3)nn(C)c2s1	-7.0	-0.5	-5.6	-5.6	+
CC(=O)NC(CC(=O)OCc1ccc([N+](=O)[O-])cc1)c1ccccc1 (centres undefined)	11.2	1.2	8.3	5.0	i
COc1ccc2c(=O)cc(-c3ccccc3F)oc2c1	-20.6	-0.8	-1.3	-2.2	i
CN1CCN(C(=O)c2ccc(-c3cccs3)s2)CC1	19.4	-3.0	2.2	-7.1	+
CCN(CC)CCCNC(=O)c1cc2c(-c3cccc(OC)c3)nn(C)c2s1	4.5	0.7	-7.8	3.0	+
Cc1ccc(CNC(=O)c2cc(-c3ccccc3)nn2CC2CC(c3cccnc3)=NO2)cc1 (centres undefined)	14.5	-0.1	1.3	1.7	i
Nc1cccc2nc3ccccc3cc12	-2.9	/	-6.3	-11.9	+
COc1ccc(NC(=O)CCc2nc3ccccc3c(=O)[nH]2)cc1S(=O)(=O)N1CCCCC1	/	0.9	8.4	2.3	/
C[n+]1c2n(c3ccccc31)N=C(c1cc(C(C)(C)C)c(O)c(C(C)(C)C)c1)CS2	-16.8	0.4	0.3	-1.6	+
C=CCc1cccc(CNn2cnnc2)c1O	21.2	0.6	-6.4	6.3	i
Cc1cc(C)c(S(=O)(=O)c2ccccc2)c(OC(=O)c2c(F)cccc2F)n1	-9.8	0.5	6.9	-0.7	i
CCN(CC)c1nc(N)c(C#N)c(CC#N)c1C#N	-3.6	-1.1	-19.0	-3.7	i
O=C(COC(=O)Cc1ccc(S(=O)(=O)N2CCOCC2)s1)NCc1ccc(Cl)cc1	56.3*	-0.7	3.8	-2.7	i
CCC(=O)N=c1ccn(C2=Nc3ccccc3NC2=C(C#N)C#N)cc1	5.3	-0.3	5.2	2.0	i
COc1ccc(CCC(=O)NC2=NCCS2)cc1OC	7.9	0.6	-2.2	0.9	/
Nc1cnccc1C(=O)O	13.4	0.1	-10.3	-6.2	i
COCCCNC(=O)c1ccc2c3c(onc13)-c1ccccc1C2=O	12.6	-1.4	10.3	-5.8	i
